Results gathered from unrelated publications.
Lines come from different studies, so protocols differ.
Read-out: cell growth or viability

SMILES | cell line | assay | conditions | CC50 [µM]
CC1c2cc(c(O)c(O)c2O)C(C)c2cc(c(O)c(O)c2O)C(C)c2cc(c(O)c(O)c2O)C(C)c2cc1c(O)c(O)c2O (centres unmarked) | HEK293 | MTT | 24 h | 402
Cc1nc(C(CN)NC(=O)C(=O)Nc2ccc3c(c2)OCO3)sc1CO (centres unmarked) | MT2 | MTS | 96 h | ≥ 650
CC(C)c1cccc(=O)c(O)c1 | HepDES19 | MTS | 72 h | 66.4
NCCN(C(=O)c1ccc(Cl)cc1Cl)c1ccc(OCc2ccc(Cl)cc2)cc1 | HEK293 | MTT | 24 h | 7.96
O=c1cccccc1Sc1cccccc1=O | HepDES19 | MTS | 72 h | 20.8
COC(=O)N[C@H](C(=O)N1CCC[C@H]1c1nc(-c2ccc(-c3ccc(-c4c[nH]c([C@@H]5CCCN5C(=O)[C@@H](NC(=O)OC)C(C)C)n4)cc3)cc2)c[nH]1)C(C)C | MT2 |  | 5 days | 90
CC[C@H](C)[C@H](NC(=O)OCC1c2ccccc2-c2ccccc21)C(=O)Sc1cccccc1=O | HepDES19 | MTS | 72 h | 42.6
N=C(N)c1ccc(OCCCCCOc2ccc(C(=N)N)cc2)cc1 | HEK293 | MTT | 24 h | 82.9
C=C(C)c1ccccc(=O)c1O | HepDES19 | MTS | 72 h | 53.5
CC/C(=C(\c1ccccc1)c1ccc(OCCN(C)C)cc1)c1ccccc1 | HEK293 | resazurin | 20 h | 5.62
O[C@@H](c1cc(C(F)(F)F)nc2c(C(F)(F)F)cccc12)[C@H]1CCCCN1 | HEK293 | MTT | 24 h | 8.84
O=P(O)(O)c1cc2c(O)c(c1)Cc1cc(P(=O)(O)O)cc(c1O)Cc1cc(P(=O)(O)O)cc(c1O)Cc1cc(P(=O)(O)O)cc(c1O)Cc1cc(P(=O)(O)O)cc(c1O)Cc1cc(P(=O)(O)O)cc(c1O)Cc1cc(P(=O)(O)O)cc(c1O)Cc1cc(P(=O)(O)O)cc(c1O)C2 | HEK293 | ATP luminescence | 24 h | 747
CCOc1ccc(-c2nc(CNCCc3ccc(F)cc3)cs2)cc1 | HEK293 | MTT | 24 h | 39
N#Cc1cc(Cl)cc(Oc2ccc(Cl)cc2OCCn2cc(Cl)c(=O)[nH]c2=O)c1 | MT2 |  |  | 31
